Results on eight compounds are retold here after ChEMBL document CHEMBL1154125, “Ebenfurans IV-VIII from Onobrychis ebenoides: evidence that C-prenylation is the key determinant of the cytotoxicity of 3-formyl-2-arylbenzofurans” (J Nat Prod, 2008).

The subject of experiment [1] is MCF7. In words: Cytotoxicity against human MCF7 cells at 10 uM by MTT assay relative to control in absence of 17-beta-estradiol. Type of experiment: functional. In outline: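 MCF-7 cells were grown in phenol red-free MEM with 5% dextran-charcoal-stripped FBS and vehicle (DMSO) only. They were exposed for 3 days to agents dissolved in DMSO: test compounds at 10 µM, 17β-estradiol at 0.1 nM, ICI 182,780 at 1 µM. MTT formazan was read at 550 nm. Efficacy = OD test × 100/OD vehicle control, given as mean ± SEM of at least three independent assays.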
In general terms: Tetrazolium assays rely on reduction of a dye to a coloured formazan, in cell work by metabolically active cells.

The target of experiment [2] is T1, Estrogen receptor (Homo sapiens) (UniProt P03372).
T1 sequence (whole entry): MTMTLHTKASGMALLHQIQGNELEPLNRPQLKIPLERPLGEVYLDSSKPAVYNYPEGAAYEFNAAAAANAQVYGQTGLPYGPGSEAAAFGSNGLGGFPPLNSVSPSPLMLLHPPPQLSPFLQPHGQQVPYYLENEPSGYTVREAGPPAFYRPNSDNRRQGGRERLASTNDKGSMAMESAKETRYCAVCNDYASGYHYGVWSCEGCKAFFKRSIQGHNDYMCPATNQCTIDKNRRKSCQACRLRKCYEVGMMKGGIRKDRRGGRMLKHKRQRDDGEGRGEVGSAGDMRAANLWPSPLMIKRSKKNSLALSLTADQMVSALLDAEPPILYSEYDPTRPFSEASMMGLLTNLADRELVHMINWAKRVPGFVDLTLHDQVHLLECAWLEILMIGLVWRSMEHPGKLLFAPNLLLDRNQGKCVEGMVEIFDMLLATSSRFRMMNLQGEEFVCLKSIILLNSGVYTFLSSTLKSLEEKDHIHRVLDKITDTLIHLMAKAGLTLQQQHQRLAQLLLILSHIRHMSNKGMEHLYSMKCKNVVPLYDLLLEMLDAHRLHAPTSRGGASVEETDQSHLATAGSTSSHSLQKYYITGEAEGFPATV
In words: Binding affinity to recombinant ERalpha by fluorescence polarization assay relative to 17-beta-estradiol. On the technique in general: Fluorescence polarisation rises when a labelled molecule tumbles more slowly, as on binding a larger partner.

Experiment [3] has as its system MCF7. In words: Cytotoxicity against human MCF7 cells by MTT assay in presence of 17-beta-estradiol. Type of experiment: functional, cell-based. The gist of the method: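 In phenol red-free MEM with 5% dextran-charcoal-treated FBS containing 0.1 nM 17β-estradiol, MCF-7 cultures received increasing concentrations of agents (DMSO solutions) for 3 days. Readout was MTT formazan absorbance at 550 nm relative to cells given the hormone alone. EC50 = concentration reaching 50% of efficacy, derived only for statistically significant effects.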

Experiment [4] concerns MCF7. In words: Cytotoxicity against human MCF7 cells by MTT assay in absence of 17-beta-estradiol. In kind it is functional, cell-based. In outline:
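Cells were grown in steroid-depleted medium (phenol red-free MEM, 5% dextran-charcoal FBS) plus DMSO vehicle. Increasing concentrations of agents in DMSO were applied for 3 days. Viable cells were estimated from MTT formazan absorbance at 550 nm. EC50 = concentration giving 50% of efficacy, computed only for statistically significant effects.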

In experiment [5] the test system is MCF7. The experiment can be described thus: Cytotoxicity against human MCF7 cells at 10 uM by MTT assay relative to control in presence of 17-beta-estradiol. In kind it is functional. In outline: (§1)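 MCF-7 cells were kept in phenol red-free MEM with 5% dextran-charcoal-stripped FBS supplemented with 0.1 nM 17β-estradiol. They were treated for 3 days with test compounds at 10 µM, 17β-estradiol at 0.1 nM, or ICI 182,780 at 1 µM, all in DMSO. MTT conversion was read at 550 nm. OD × 100/OD of estradiol-alone control, mean ± SEM, ≥3 independent assays.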

Experiment [6] relates to MCF7. The experiment can be described thus: Cytotoxicity against human MCF7 cells at 0.1 nM by MTT assay relative to control in absence of 17-beta-estradiol. Type of experiment: functional.
Experiment [7] relates to MCF7. The experiment can be described thus: Cytotoxicity against human MCF7 cells at 0.1 nM by MTT assay relative to control in presence of 17-beta-estradiol. Type of experiment: functional. In outline: as §1
The test system of experiment [8] is MCF7. In words: Cytotoxicity against human MCF7 cells at 1 uM by MTT assay relative to control in the absence of 17-beta-estradiol. Type of experiment: functional. The gist of the method:
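MCF-7 cells in phenol red-free MEM with 5% dextran-charcoal-stripped FBS, vehicle (DMSO) only, no estradiol. ICI 182,780 at 1 µM applied for 3 days. Viable cells assessed by MTT formazan absorbance at 550 nm. Efficacy = OD treated ×100/OD vehicle control; mean ± SEM of at least three independent assays.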

In experiment [9] the test system is MCF7. The experiment can be described thus: Cytotoxicity against human MCF7 cells at 1 uM by MTT assay relative to control in presence of 17-beta-estradiol. In kind it is functional. The gist of the method: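 MCF-7 cells in phenol red-free MEM with 5% dextran-charcoal-stripped FBS, supplemented with 0.1 nM 17β-estradiol. Treated with ICI 182,780 at 1 µM (DMSO) for 3 days. MTT conversion to formazan read at 550 nm. Efficacy = OD treated ×100/OD of estradiol-alone control; mean ± SEM of ≥3 independent assays.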

The structures appear in SMILES notation.

As usually defined, the EC50 is the concentration that produces a half-maximal response. Regarding `COc1cc2oc(-c3ccc(O)cc3O)c(C=O)c2c(O)c1CC=C(C)C` [EBENFURAN III], the Activity worked out at 47% in the experiment with MCF7 [1] and 31% with MCF7 [5]. For the same compound, in experiment [2], the relative binding affinity (RBA) amounted to 0.09. The EC50 is 2.9 µM with MCF7 [3] and 2.6 µM in the experiment on MCF7 [4].
`COc1cc(O)c2c(C=O)c(-c3ccc(O)cc3O)oc2c1` [EBENFURAN II]: the values for the Activity in the experiment with MCF7 [1] and with MCF7 [5] were 111% and 64%, respectively. Besides, the relative binding affinity (RBA) in experiment [2] worked out at 0.18. The EC50 in the experiment with MCF7 [3] came out at 5.5 µM.
On to `COc1cc(O)ccc1-c1oc2cc(OC)c(CC=C(C)C)c(O)c2c1C=O` [EBENFURAN IV], for which the Activity with MCF7 [1] turned out to be 54%; with MCF7 [5], 31%. For the same compound, the relative binding affinity (RBA) in experiment [2] was found to be 0.46. For the same compound, the EC50 was 3.9 µM in the experiment on MCF7 [3] and 6.7 µM in the experiment on MCF7 [4].
Consider `C=C(C)C(O)Cc1c(OC)cc2oc(-c3ccc(O)cc3O)c(C=O)c2c1O` (stereo not drawn) [EBENFURAN VII], for which the figures for the Activity in the experiment with MCF7 [1] and in the experiment with MCF7 [5] were 123% and 79%, respectively. Moreover, the relative binding affinity (RBA) in experiment [2] worked out at 0.94.
Turning to `COc1cc(O)ccc1-c1oc2cc(OC)c(CCC(C)(C)O)c(O)c2c1C=O` [EBENFURAN VI], the Activity was 154% in the experiment on MCF7 [1] and 118% with MCF7 [5]. Further, the relative binding affinity (RBA) in experiment [2] was determined as 0.06. Besides, in the experiment on MCF7 [4], the EC50 was determined as 4.8 µM.
Turning to `COc1cc2oc(-c3ccc(O)cc3O)c(C=O)c2c(O)c1CCC(C)(C)O` [EBENFURAN V], the Activity came to 115% in the experiment with MCF7 [1] and 98% with MCF7 [5]. The relative binding affinity (RBA) in experiment [2] amounted to 0.23.
Regarding `C[C@]12CC[C@@H]3c4ccc(O)cc4CC[C@H]3[C@@H]1CC[C@@H]2O` [ESTRADIOL], the Activity in the experiment on MCF7 [6] was 163%; with MCF7 [7], 104%.
For the compound `C[C@]12CC[C@@H]3c4ccc(O)cc4C[C@@H](CCCCCCCCC[S+]([O-])CCCC(F)(F)C(F)(F)F)[C@H]3[C@@H]1CC[C@@H]2O` (stereo partly drawn) [FULVESTRANT], the Activity was 103% in the experiment on MCF7 [8] and 63% in the experiment on MCF7 [9].
